Here are results for 4 compounds from article PMC5503496 (Drug Design, Development and Therapy, 2017).

Entries after “also recorded” stand apart in the source; their conditions may differ.

One experiment deals with mushroom tyrosinase (Agaricus bisporus, UniProt C7FF04). Put plainly: Kinetic analysis of the inhibition of tyrosinase. It is filed as biochemical. To be noted: Lineweaver-Burk plots, L-DOPA.
Experiment [1] has as its system pigmentation of zebrafish. Nature of the experiment: In vivo depigmentation assay in zebrafish. Particulars: zebrafish embryos, 50 µM, 9 to 72 hpf. The arrangement: species or system zebrafish (Danio rerio). In short, it runs like this: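 Synchronized embryos from wild-type adults (kept at 28.5°C, 14 h light/10 h dark) were placed 2–3 per well in E3 medium (NaCl 5 mM, KCl 0.17 mM, CaCl2 0.33 mM, MgSO4 0.33 mM). […] Dechorionated embryos were anesthetized with MS-222, mounted in 1% methyl cellulose and photographed by stereomicroscope. Pigmentation was quantified by pixel measurement.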

Experiment [2] relates to melanin contents in zebrafish embryos. Nature of the experiment: Determination of melanin contents in zebrafish. To be noted: 50 µM, 72 hpf. The format is in vivo, zebrafish (Danio rerio).

Sequence of mushroom tyrosinase (C7FF04 1-392 limits assumed): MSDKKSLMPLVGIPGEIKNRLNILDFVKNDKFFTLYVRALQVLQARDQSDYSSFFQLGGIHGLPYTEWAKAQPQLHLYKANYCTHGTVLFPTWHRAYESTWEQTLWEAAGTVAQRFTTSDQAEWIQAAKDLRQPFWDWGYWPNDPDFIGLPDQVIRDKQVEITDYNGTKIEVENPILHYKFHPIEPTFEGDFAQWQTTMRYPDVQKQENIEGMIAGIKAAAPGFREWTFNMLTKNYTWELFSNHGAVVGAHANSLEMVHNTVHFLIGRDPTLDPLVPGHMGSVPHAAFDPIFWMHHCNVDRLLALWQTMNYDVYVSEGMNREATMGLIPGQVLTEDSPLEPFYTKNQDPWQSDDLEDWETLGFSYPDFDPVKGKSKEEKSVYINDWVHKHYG

On to `Cc1ccc(C(C)C)cc1NC(=O)COC(=O)c1ccc(O)cc1O` [4c, 2-[2-methyl-5-(propan-2-yl)anilino]-2-oxoethyl 2,4-dihydroxybenzoate], for which the Inhibition type entry on mushroom tyrosinase is reported as “non-competitive inhibition; also recorded: non-competitively”.
Consider `Cc1ccc(C(C)C)cc1NC(=O)COC(=O)/C=C/c1ccccc1` [6a, 2-[2-methyl-5-(propan-2-yl)anilino]-2-oxoethyl (2E)-3-phenylprop-2-enoate], for which the Inhibition type entry on mushroom tyrosinase is recorded as “mixed-type inhibition”.
The same measure, in the same setting: to `Cc1ccc(C(C)C)cc1NC(=O)COC(=O)/C=C/c1ccccc1O` [6b, 2-[2-methyl-5-(propan-2-yl)anilino]-2-oxoethyl (2E)-3-(2-hydroxyphenyl)prop-2-enoate] belongs “mixed-type inhibition”.
`O=c1cc(CO)occ1O` [Kojic acid]: in experiment [1], the “pigmentation level (decreased to)” value stood at 24.2%. Also, the melanin contents entry in experiment [2] is recorded as “only slightly reduced the melanin contents”.
